Measured values taken from article PMC7017397 (ACS Omega, 2020).

Key:
Assay type in all cases: in vivo, C57BL/6J mice
[1] = Brain pharmacokinetics after a single 1 mg/kg dose; conditions: for Cmax / MRT last / Tmax / k el: C57BL/6J, mouse, 1 mg/kg; for brain drug targeting efficiency: from zero-infinity predicted AUC values
Summary of the method: (§1)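 Anaesthetized (zolazepam/xylazine i.p.) male C57BL/6J mice, n = 4 per time point, were dosed 1 mg/kg by i.v., s.c., i.p. or gavage. At 2.5–90 min, after cardiac blood sampling, they were transcardially perfused with saline. Brain and spinal cord were homogenized in equal weight-volume water, spiked with internal standard, deproteinized 1:3 with cold acetonitrile and quantified by LC–MS/MS. Per-time-point means were fitted with a two-compartment model.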

[2] = Plasma pharmacokinetics after a single 1 mg/kg dose; conditions: for AUC / MRT last / k el: C57BL/6J, mouse, 1 mg/kg
Summary of the method: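 Male C57BL/6J mice (10–12 weeks; n = 4 per time point) under i.p. zolazepam 50 mg/kg plus xylazine 12 mg/kg received 1 mg/kg in 5% dextrose (37 °C) by tail-vein i.v., s.c., i.p. or gavage. Terminal cardiac-puncture blood was taken into EDTA at 2.5–90 min. Plasma was spiked with internal standard, acetonitrile-deproteinized and measured by LC–MS/MS. Mean levels were fitted two-compartmentally, with AUC by linear trapezoidal rule.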

[3] = Spinal cord pharmacokinetics after a single 1 mg/kg dose; conditions: for Cmax / MRT last / Tmax / k el: C57BL/6J, mouse, 1 mg/kg; for spinal cord drug targeting efficiency: from zero-infinity predicted AUC values
Summary of the method: as §1

[4] = brain, i.p. 1 mg/kg single dose
[5] = brain, i.v. 1 mg/kg single dose
[6] = brain, p.o. 1 mg/kg single dose
[7] = brain, s.c. 1 mg/kg single dose
[8] = spinal cord, i.p. 1 mg/kg single dose
[9] = spinal cord, i.v. 1 mg/kg single dose
[10] = spinal cord, p.o. 1 mg/kg single dose
[11] = spinal cord, s.c. 1 mg/kg single dose

Cmax ([1]; brain, ip): 48.1 ng/g
MRT last ([1]; brain, ip): 40.8 min
Tmax ([1]; brain, ip): 10.4 min
k el ([1]; brain, ip): 0.0002 s⁻¹
Cmax ([1]; brain, iv): 74.1 ng/g
MRT last ([1]; brain, iv): 42 min
k el ([1]; brain, iv): 0.0001 s⁻¹
Cmax ([1]; brain, po): 77 ng/g
MRT last ([1]; brain, po): 40.8 min
Tmax ([1]; brain, po): 14.9 min
k el ([1]; brain, po): 0.000122 s⁻¹
Cmax ([1]; brain, sc): 120 ng/g
MRT last ([1]; brain, sc): 42 min
Tmax ([1]; brain, sc): 19.9 min
k el ([1]; brain, sc): 0.000189 s⁻¹
Alpha (hybrid first-order rate constant, distribution phase) [1, 4]: 9.22 h⁻¹
Beta (hybrid first-order rate constant, elimination phase) [1, 4]: 0.30 h⁻¹
CLD2_F (apparent total clearance of the drug after administration) [1, 4]: 25.61 ng/(min ng/g)
CL_F (apparent total body clearance of the drug) [1, 4]: 3.77 ng/(min ng/g)
K01 (absorption rate constant) [1, 4]: 9.06 h⁻¹
K12 (distribution rate constant) [1, 4]: 4.92 h⁻¹
K21 (redistribution rate constant) [1, 4]: 3.87 h⁻¹
V1_F (apparent volume of central compartment) [1, 4]: 0.31 μg/(ng/g)
V2_F (apparent volume of peripheral compartment) [1, 4]: 0.40 μg/(ng/g)
Alpha (hybrid first-order rate constant, distribution phase) [1, 5]: 35.52 h⁻¹
Beta (hybrid first-order rate constant, elimination phase) [1, 5]: 0.20 h⁻¹
CLD2_F (apparent total clearance of the drug after administration) [1, 5]: 107.59 ng/(min ng/g)
CL_F (apparent total body clearance of the drug) [1, 5]: 2.43 ng/(min ng/g)
K12 (distribution rate constant) [1, 5]: 15.95 h⁻¹
K21 (redistribution rate constant) [1, 5]: 19.41 h⁻¹
V1_F (apparent volume of central compartment) [1, 5]: 0.40 μg/(ng/g)
V2_F (apparent volume of peripheral compartment) [1, 5]: 0.33 μg/(ng/g)
Vss (apparent volume of distribution at a steady state) [1, 5]: 0.74 μg/(ng/g)
Alpha (hybrid first-order rate constant, distribution phase) [1, 6]: 1.68 h⁻¹
Beta (hybrid first-order rate constant, elimination phase) [1, 6]: 0.26 h⁻¹
CLD2_F (apparent total clearance of the drug after administration) [1, 6]: 2.68 ng/(min ng/g)
CL_F (apparent total body clearance of the drug) [1, 6]: 2.28 ng/(min ng/g)
K01 (absorption rate constant) [1, 6]: 11.20 h⁻¹
K12 (distribution rate constant) [1, 6]: 0.51 h⁻¹
K21 (redistribution rate constant) [1, 6]: 0.99 h⁻¹
V1_F (apparent volume of central compartment) [1, 6]: 0.31 μg/(ng/g)
V2_F (apparent volume of peripheral compartment) [1, 6]: 0.16 μg/(ng/g)
Alpha (hybrid first-order rate constant, distribution phase) [1, 7]: 3.48 h⁻¹
Beta (hybrid first-order rate constant, elimination phase) [1, 7]: 0.41 h⁻¹
CLD2_F (apparent total clearance of the drug after administration) [1, 7]: 2.91 ng/(min ng/g)
CL_F (apparent total body clearance of the drug) [1, 7]: 1.75 ng/(min ng/g)
K01 (absorption rate constant) [1, 7]: 5.81 h⁻¹
K12 (distribution rate constant) [1, 7]: 1.13 h⁻¹
K21 (redistribution rate constant) [1, 7]: 2.07 h⁻¹
V1_F (apparent volume of central compartment) [1, 7]: 0.15 μg/(ng/g)
V2_F (apparent volume of peripheral compartment) [1, 7]: 0.08 μg/(ng/g)
brain drug targeting efficiency ([1]; i.p. 1 mg/kg): 0.71
brain drug targeting efficiency ([1]; p.o. 1 mg/kg): 8.21
brain drug targeting efficiency ([1]; s.c. 1 mg/kg): 1.37
AUC ([2]; ip): 1800 ng·h/mL
MRT last ([2]; ip): 27.4 min
k el ([2]; ip): 0.00114 s⁻¹
AUC ([2]; iv): 2510 ng·h/mL
MRT last ([2]; iv): 13.2 min
k el ([2]; iv): 0.00193 s⁻¹
AUC ([2]; po): 227 ng·h/mL
MRT last ([2]; po): 32.6 min
k el ([2]; po): 0.000711 s⁻¹
AUC ([2]; sc): 2240 ng·h/mL
MRT last ([2]; sc): 38.8 min
k el ([2]; sc): 0.000592 s⁻¹
Alpha (hybrid first-order rate constant, distribution phase) ([2]; i.p. 1 mg/kg single dose): 0.07 min⁻¹
Beta (hybrid first-order rate constant, elimination phase) ([2]; i.p. 1 mg/kg single dose): 0.03 min⁻¹
CLD2_F (apparent total clearance of the drug from plasma after administration) ([2]; i.p. 1 mg/kg single dose): <0.01 µL/min
CL_F (apparent total body clearance of the drug from plasma) ([2]; i.p. 1 mg/kg single dose): 0.16 µL/min
K01 (absorption rate constant) ([2]; i.p. 1 mg/kg single dose): 4.29 h⁻¹
K12 (distribution rate constant) ([2]; i.p. 1 mg/kg single dose): <0.001 h⁻¹
K21 (redistribution rate constant) ([2]; i.p. 1 mg/kg single dose): 2.00 h⁻¹
V1_F (apparent volume of central compartment) ([2]; i.p. 1 mg/kg single dose): <0.01 mL
V2_F (apparent volume of peripheral compartment) ([2]; i.p. 1 mg/kg single dose): <0.01 mL
Alpha (hybrid first-order rate constant, distribution phase) ([2]; i.v. 1 mg/kg single dose): 0.20 min⁻¹
Beta (hybrid first-order rate constant, elimination phase) ([2]; i.v. 1 mg/kg single dose): 0.05 min⁻¹
CLD2_F (apparent total clearance of the drug from plasma after administration) ([2]; i.v. 1 mg/kg single dose): 84.57 µL/min
CL_F (apparent total body clearance of the drug from plasma) ([2]; i.v. 1 mg/kg single dose): 199.16 µL/min
K12 (distribution rate constant) ([2]; i.v. 1 mg/kg single dose): 2.95 h⁻¹
K21 (redistribution rate constant) ([2]; i.v. 1 mg/kg single dose): 4.85 h⁻¹
V1_F (apparent volume of central compartment) ([2]; i.v. 1 mg/kg single dose): 1.72 mL
V2_F (apparent volume of peripheral compartment) ([2]; i.v. 1 mg/kg single dose): 1.05 mL
Alpha (hybrid first-order rate constant, distribution phase) ([2]; p.o. 1 mg/kg single dose): 0.04 min⁻¹
Beta (hybrid first-order rate constant, elimination phase) ([2]; p.o. 1 mg/kg single dose): 0.04 min⁻¹
CLD2_F (apparent total clearance of the drug from plasma after administration) ([2]; p.o. 1 mg/kg single dose): <0.01 µL/min
CL_F (apparent total body clearance of the drug from plasma) ([2]; p.o. 1 mg/kg single dose): 2.01 µL/min
K01 (absorption rate constant) ([2]; p.o. 1 mg/kg single dose): 2.92 h⁻¹
K12 (distribution rate constant) ([2]; p.o. 1 mg/kg single dose): <0.001 h⁻¹
K21 (redistribution rate constant) ([2]; p.o. 1 mg/kg single dose): 2.58 h⁻¹
V1_F (apparent volume of central compartment) ([2]; p.o. 1 mg/kg single dose): 0.05 mL
V2_F (apparent volume of peripheral compartment) ([2]; p.o. 1 mg/kg single dose): <0.01 mL
Alpha (hybrid first-order rate constant, distribution phase) ([2]; s.c. 1 mg/kg single dose): 0.04 min⁻¹
Beta (hybrid first-order rate constant, elimination phase) ([2]; s.c. 1 mg/kg single dose): 0.04 min⁻¹
CLD2_F (apparent total clearance of the drug from plasma after administration) ([2]; s.c. 1 mg/kg single dose): <0.01 µL/min
CL_F (apparent total body clearance of the drug from plasma) ([2]; s.c. 1 mg/kg single dose): 0.11 µL/min
K01 (absorption rate constant) ([2]; s.c. 1 mg/kg single dose): 2.28 h⁻¹
K12 (distribution rate constant) ([2]; s.c. 1 mg/kg single dose): <0.001 h⁻¹
K21 (redistribution rate constant) ([2]; s.c. 1 mg/kg single dose): 2.14 h⁻¹
V1_F (apparent volume of central compartment) ([2]; s.c. 1 mg/kg single dose): <0.01 mL
V2_F (apparent volume of peripheral compartment) ([2]; s.c. 1 mg/kg single dose): <0.01 mL
Cmax ([3]; spinal cord, ip): 71.3 ng/g
MRT last ([3]; spinal cord, ip): 37.2 min
Tmax ([3]; spinal cord, ip): 11.9 min
k el ([3]; spinal cord, ip): 0.000242 s⁻¹
Cmax ([3]; spinal cord, iv): 130 ng/g
MRT last ([3]; spinal cord, iv): 41.4 min
k el ([3]; spinal cord, iv): 0.000111 s⁻¹
Cmax ([3]; spinal cord, po): 75.9 ng/g
MRT last ([3]; spinal cord, po): 40.8 min
Tmax ([3]; spinal cord, po): 14.9 min
k el ([3]; spinal cord, po): 0.000122 s⁻¹
Cmax ([3]; spinal cord, sc): 96.6 ng/g
MRT last ([3]; spinal cord, sc): 38.4 min
Tmax ([3]; spinal cord, sc): 23.1 min
k el ([3]; spinal cord, sc): 0.000519 s⁻¹
spinal cord drug targeting efficiency ([3]; i.p. 1 mg/kg): 0.63
spinal cord drug targeting efficiency ([3]; p.o. 1 mg/kg): 4.42
spinal cord drug targeting efficiency ([3]; s.c. 1 mg/kg): 0.77
Alpha (hybrid first-order rate constant, distribution phase) [3, 8]: 0.87 h⁻¹
Beta (hybrid first-order rate constant, elimination phase) [3, 8]: 0.19 h⁻¹
CLD2_F (apparent total clearance of the drug after administration) [3, 8]: 0.01 ng/(min ng/g)
CL_F (apparent total body clearance of the drug) [3, 8]: 5.15 ng/(min ng/g)
K01 (absorption rate constant) [3, 8]: 15.39 h⁻¹
K12 (distribution rate constant) [3, 8]: <0.01 h⁻¹
K21 (redistribution rate constant) [3, 8]: 0.19 h⁻¹
V1_F (apparent volume of central compartment) [3, 8]: 0.35 μg/(ng/g)
V2_F (apparent volume of peripheral compartment) [3, 8]: <0.01 μg/(ng/g)
Alpha (hybrid first-order rate constant, distribution phase) [3, 9]: 26.36 h⁻¹
Beta (hybrid first-order rate constant, elimination phase) [3, 9]: 0.27 h⁻¹
CLD2_F (apparent total clearance of the drug after administration) [3, 9]: 30.58 ng/(min ng/g)
CL_F (apparent total body clearance of the drug) [3, 9]: 1.52 ng/(min ng/g)
K12 (distribution rate constant) [3, 9]: 7.94 h⁻¹
K21 (redistribution rate constant) [3, 9]: 18.30 h⁻¹
V1_F (apparent volume of central compartment) [3, 9]: 0.23 μg/(ng/g)
V2_F (apparent volume of peripheral compartment) [3, 9]: 0.10 μg/(ng/g)
Vss (apparent volume of distribution at a steady state) [3, 9]: 0.33 μg/(ng/g)
Alpha (hybrid first-order rate constant, distribution phase) [3, 10]: 1.69 h⁻¹
Beta (hybrid first-order rate constant, elimination phase) [3, 10]: 0.26 h⁻¹
CLD2_F (apparent total clearance of the drug after administration) [3, 10]: 2.71 ng/(min ng/g)
CL_F (apparent total body clearance of the drug) [3, 10]: 2.33 ng/(min ng/g)
K01 (absorption rate constant) [3, 10]: 11.20 h⁻¹
K12 (distribution rate constant) [3, 10]: 0.51 h⁻¹
K21 (redistribution rate constant) [3, 10]: 1.00 h⁻¹
V1_F (apparent volume of central compartment) [3, 10]: 0.32 μg/(ng/g)
V2_F (apparent volume of peripheral compartment) [3, 10]: 0.16 μg/(ng/g)
Alpha (hybrid first-order rate constant, distribution phase) [3, 11]: 2.66 h⁻¹
Beta (hybrid first-order rate constant, elimination phase) [3, 11]: 0.22 h⁻¹
CLD2_F (apparent total clearance of the drug after administration) [3, 11]: 1.36 ng/(min ng/g)
CL_F (apparent total body clearance of the drug) [3, 11]: 3.68 ng/(min ng/g)
K01 (absorption rate constant) [3, 11]: 2.70 h⁻¹
K12 (distribution rate constant) [3, 11]: 0.69 h⁻¹
K21 (redistribution rate constant) [3, 11]: 0.32 h⁻¹
V1_F (apparent volume of central compartment) [3, 11]: 0.12 μg/(ng/g)
V2_F (apparent volume of peripheral compartment) [3, 11]: 0.26 μg/(ng/g)
SMILES: CC(=O)N[C@@H](Cc1ccccc1)C(=O)N[C@H]1CCCNC(=O)[C@H](CCCNC(=N)N)NC(=O)[C@H](Cc2c[nH]c3ccccc23)NC(=O)[C@@H](CC2CCCCC2)NC(=O)[C@@H]2CCCN2C1=O [PMX53, Ac-Phe-[Orn-Pro-dCha-Trp-Arg]]
